Many of the other results were omitted from the sample, so hits are more common in it than they were.
T cruzi growth-1 – blocks T. cruzi growth in NIH3T3 culture; AID 624255; T. cruzi beta-gal in NIH3T3, GalScreen luminescence, 90 h; hit rate 5.9% among 77,000; inhibition, % at 8.34 µM;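 active means mean inhibition above about 93%, with at least 55% of replicates each passing it, limit read from the data, passing the limit was not always enough; inconclusive means only one of those two conditions holds; inactive means neither condition holds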
IDH1 mut inh – inhibitors of human IDH1 R132H | O75874 | inhibition, % at 10 µM | hit rate 0.18% among 70,000 | IDH1 R132H reductase, diaphorase/resazurin fluorescence, 60 min | AID 624101; in the data active means inhibition above about 34%; inconclusive means no clear call, values can overlap the other calls; inactive means below about 11%;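 further: 0% = DMSO and 100% = no enzyme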
Target sequence (O75874 whole entry R132H): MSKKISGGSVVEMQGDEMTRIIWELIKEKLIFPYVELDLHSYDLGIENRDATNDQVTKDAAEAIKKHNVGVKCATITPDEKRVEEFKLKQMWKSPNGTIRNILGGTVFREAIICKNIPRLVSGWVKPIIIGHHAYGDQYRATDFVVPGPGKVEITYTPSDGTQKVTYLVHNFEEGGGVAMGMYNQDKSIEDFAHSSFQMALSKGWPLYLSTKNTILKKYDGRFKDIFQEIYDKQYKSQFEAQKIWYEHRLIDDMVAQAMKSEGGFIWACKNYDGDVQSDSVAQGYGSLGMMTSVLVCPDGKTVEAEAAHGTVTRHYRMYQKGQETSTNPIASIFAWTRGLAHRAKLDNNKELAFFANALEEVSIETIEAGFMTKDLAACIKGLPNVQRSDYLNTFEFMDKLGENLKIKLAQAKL
GASC1 inh – inhibitors of human demethylase GASC-1 KDM4C. hit rate 0.15% among 96,000. inhibition, % at 12.5 µM. GST-KDM4C 2-372, H3K9me3 peptide, LANCE TR-FRET. Q9H3R0;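 active means mean replicate inhibition above about 25%, with at least 55% of replicates also reaching it, limit read from the data, passing the limit was not always enough; inconclusive means only one of those two conditions met; inactive means neither condition met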
Target sequence (Q9H3R0 2-372 limits assumed): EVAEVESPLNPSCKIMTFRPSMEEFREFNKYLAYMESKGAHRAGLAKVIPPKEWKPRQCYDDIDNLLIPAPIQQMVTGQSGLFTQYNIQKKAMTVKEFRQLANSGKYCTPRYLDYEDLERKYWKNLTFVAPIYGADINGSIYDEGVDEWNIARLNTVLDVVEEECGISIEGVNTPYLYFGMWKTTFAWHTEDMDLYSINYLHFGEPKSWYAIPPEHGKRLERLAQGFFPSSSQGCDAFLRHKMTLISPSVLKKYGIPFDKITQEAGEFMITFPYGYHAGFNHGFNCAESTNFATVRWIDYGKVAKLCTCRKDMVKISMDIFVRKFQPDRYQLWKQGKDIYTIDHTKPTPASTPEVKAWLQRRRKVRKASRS
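System: N-terminal GST-fused human GASC-1 (KDM4C) fragment, residues 2-372; amount: enzyme final amount 10 nM; incubation: reaction 30 min RT, detection step 1 h RT; medium: HEPES buffer, pH 7.5, plus ascorbate; technique: LANCE TR-FRET, Eu antibody, ULight-streptavidin, EDTA, ex 340 nm, em 618/671 nm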
T cruzi growth-2 – blocks T. cruzi growth in NIH3T3 host cells; T. cruzi beta-gal in NIH3T3, GalScreen luminescence, 90 h; inhibition, % at 8.35 µM; shares compounds with T cruzi growth-1; hit rate 72% among 5,600; AID 651739;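 active means mean replicate inhibition above about 95% and at least 55% of replicates individually reaching it, limit read from the data; inconclusive means only one of the two criteria is met; inactive means neither criterion is met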
T cruzi growth-3 – inhibitors of T. cruzi proliferation | shares compounds with T cruzi growth-1 | hit rate 21% among 5,600 | inhibition, % at 2.09 µM | AID 651740 | T. cruzi beta-gal in NIH3T3, GalScreen luminescence, 90 h;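 active means mean inhibition above about 95%, with at least 55% of replicates also reaching it, limit read from the data; inconclusive means meets just one of the two conditions; inactive means meets neither condition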;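 further: plate controls were neutral control median for no effect and positive control median for full effect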
3T3 cytotox – cytotoxicity in mouse NIH/3T3 fibroblasts | shares compounds with T cruzi growth-1 | NIH/3T3 viability, CellTiter-Glo ATP luminescence, 90 h | cytotoxicity (signal decrease), % at 8.35 µM | hit rate 14% among 5,600 | AID 651742;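 active means mean signal decrease across replicates above about 35% based on untreated-well scatter, with enough replicates individually passing, limit read from the data; inconclusive means no rule stated though some were filed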;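 further: 0% = median of neutral control wells and 100% = median of positive control wells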
3T3 cytotox 2 – kills mouse NIH/3T3 fibroblasts. shares compounds with T cruzi growth-1. NIH/3T3 viability, CellTiter-Glo ATP luminescence, 90 h. inhibition, % at 24.9 µM. hit rate 56% among 5,600. AID 651744;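 active means mean loss of cell viability signal at or above a set limit, and enough replicates individually reaching it; inconclusive means meets only the mean limit or only the replicate share; inactive means meets neither condition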;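 further: 0% = median of neutral control wells and 100% = median of positive control wells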
Active calls of the source: *; ? = inconclusive; / = no result shown.

SMILES | T cruzi growth-1 | IDH1 mut inh | GASC1 inh | T cruzi growth-2 | T cruzi growth-3 | 3T3 cytotox | 3T3 cytotox 2
O=C(Nc1cc(F)ccc1F)N1CCCCN2[C@H](C1)[C@@H](c1ccc(-c3cncnc3)cc1)[C@@H]2CO | 104.5* | / | 1.4 | 3.6 | -13.9 | -15.9 | -2.4
COc1ccc(NC(=O)N(C)C[C@H]2OCc3cnnn3CCCC(=O)N([C@H](C)CO)C[C@@H]2C)c(OC)c1 | 10.7 | -0.5 | 3.3 | / | / | / | /
O=C(Nc1ccc(F)cc1)N1CCCCN2[C@H](C1)[C@@H](c1ccc(C#CC3CC3)cc1)[C@@H]2CO | 98.8* | / | 0.0 | 101.2* | 103.5* | 25.2 | 105.4*
C[C@H](CO)N1C[C@H](C)[C@H](CN(C)C(=O)Cc2ccncc2)Oc2cc(C#CC3CC3)ccc2S1(=O)=O | 78.9 | / | 2.3 | / | / | / | /
CCCNC(=O)N(C)C[C@H]1Oc2cc(C#Cc3cccc(F)c3)ccc2S(=O)(=O)N([C@@H](C)CO)C[C@H]1C | 114.5* | 0.6 | ? | 102.2* | 105.5* | 33.7 | 50.8*
Cc1ccc(-c2nc(SCC(=O)Nc3cc(C)c(C)cc3Br)n[nH]2)cc1 | / | 1.6 | / | / | / | / | /
COC(/C=C/C(OC(C)=O)C(C)OC(C)=O)C(O)C1CC=CC(=O)O1 (centres undefined) | / | -0.6 | / | / | / | / | /
C[C@H](CO)N1C[C@H](C)[C@H](CN(C)Cc2ccc(C(F)(F)F)cc2)Oc2c(NC(=O)c3nc4ccccc4s3)cccc2C1=O | 97.1* | -3.8 | -0.7 | 100.4* | 98.4* | 14.8 | 92.7*
C[C@H]1CCCCO[C@@H](CN(C)Cc2ccc(C(F)(F)F)cc2)[C@@H](C)CN([C@@H](C)CO)C(=O)c2cc(NC(=O)Nc3ccc(C(F)(F)F)cc3)ccc2O1 | ? | / | 3.0 | ? | 113.2* | 38.2* | -0.5
COc1ccc(S(=O)(=O)N(C)C[C@H]2OCCCC[C@@H](C)Oc3ccc(NC(=O)Nc4ccc(F)cc4)cc3C(=O)N([C@@H](C)CO)C[C@@H]2C)cc1 | ? | 2.0 | -4.3 | / | / | / | /
O=C(c1ccccc1F)N1CC[C@H]2[C@H](CO)Nc3ccc(-c4ccc(F)cc4)cc3[C@H]21 | 98.5* | / | 0.0 | 101.1* | 99.4* | 11.3 | 95.0*
CNC[C@H]1Oc2cc(C#Cc3cccc(OC)c3)ccc2S(=O)(=O)N([C@H](C)CO)C[C@@H]1C | 77.0 | 0.1 | -2.3 | / | / | / | /
CS(=O)(=O)N(CC(=O)Nc1cc(Cl)ccc1Cl)c1ccc(I)cc1 | / | 0.4 | / | / | / | / | /
O=S(=O)(N[C@@H]1CC[C@@H](CCn2cc(Cc3ccccc3)nn2)O[C@H]1CO)c1ccccc1F | -21.9 | -0.1 | -0.7 | / | / | / | /
COc1ccc(CN(C)C[C@H]2OCCCC[C@H](C)Oc3ccc(NC(=O)Nc4cccc5ccccc45)cc3C(=O)N([C@@H](C)CO)C[C@H]2C)cc1 | ? | 2.2 | -3.9 | 106.0* | 92.3 | 25.2 | ?
O=C1O[C@@H](c2ccccc2)[C@@H](c2ccccc2)N2[C@@H](c3ccc(O)cc3)[C@]3(C(=O)Nc4ccccc43)[C@@H](C(=O)N3CCN(c4ncccn4)CC3)[C@H]12 | / | 0.4 | / | / | / | / | /
C[C@H](CO)N1C[C@H](C)[C@H](CN(C)Cc2ccncc2)Oc2c(NC(=O)c3nc4ccccc4s3)cccc2C1=O | / | / | 1.0 | / | / | / | /
CN1c2ccc(-c3ccccc3)cc2[C@H]2[C@H](CCN2C(=O)c2ccccc2)[C@H]1CO | 48.5 | / | 0.4 | / | / | / | /
O=C(C[C@@H]1CC[C@@H]2[C@H](COC[C@@H](O)CN2C(=O)Nc2cccc(F)c2)O1)NCc1ccccc1F | -8.3 | / | -0.4 | / | / | / | /
C[C@@H]1CN([C@@H](C)CO)S(=O)(=O)c2ccc(C#CC3CCCCC3)cc2O[C@H]1CN(C)C | 117.6* | -0.3 | -0.7 | 104.5* | 101.1* | 37.9* | 103.6*
Cc1ccc(C(C)C)c(OC(=O)CS(=O)c2ccc(C(F)(F)F)cc2[N+](=O)[O-])c1 (centres undefined) | / | 0.7 | / | / | / | / | /
C[C@@H]1CN([C@@H](C)CO)C(=O)c2cc(/C=C/c3ccccc3)cnc2O[C@@H]1CN(C)C(=O)Nc1ccc(C(F)(F)F)cc1 | / | / | -3.8 | / | / | / | /
O=C(Nc1ccc(F)cc1)N1CCCCN2[C@H](CO)[C@H](c3ccc(-c4cccc(F)c4)cc3)[C@@H]2C1 | 117.8* | / | -3.4 | 108.2* | 85.1 | 16.7 | 71.8*
O=c1cc(-c2ccc3ccccc3c2)[nH][nH]1 | / | -1.3 | / | / | / | / | /
Cn1c2ccccc2c2nnc(SCC(=O)c3ccc(Cl)cc3)nc21 | / | -0.2 | / | / | / | / | /
SMILES | T cruzi growth-1 | IDH1 mut inh | GASC1 inh | T cruzi growth-2 | T cruzi growth-3 | 3T3 cytotox | 3T3 cytotox 2
O=C(C[C@@H]1CC[C@H]2[C@@H](COC[C@H](O)CN2CCC(F)(F)F)O1)NCC1CCCCC1 | 109.0* | / | 0.0 | 45.8 | 13.2 | 8.3 | -0.8
C[C@H](CO)N1C[C@H](C)[C@H](CN(C)Cc2cccc(C(=O)O)c2)Oc2cc(C3=CCCCC3)ccc2S1(=O)=O | 50.4 | / | 2.3 | / | / | / | /
COc1cccc(N(CC(=O)Nc2cccc(Cl)c2C)S(C)(=O)=O)c1 | / | -0.1 | / | / | / | / | /
CC(C)NC(=O)N1CCCCN2[C@H](CO)[C@H](c3ccc(C#Cc4ccccc4)cc3)[C@H]2C1 | 106.8* | / | -0.8 | 106.1* | 104.7* | 41.2* | 107.1*
CN(C)CC#Cc1ccc([C@@H]2[C@H](CO)N3CCCCN(C(=O)Nc4cc(F)ccc4F)C[C@@H]23)cc1 | ? | / | 3.9 | 93.0 | 72.6 | 9.4 | 98.0*
Nc1cc(Nc2ccc(S(N)(=O)=O)cc2)ncn1 | / | -0.1 | / | / | / | / | /
C[C@@H]1CN([C@H](C)CO)C(=O)CCCn2cc(nn2)CO[C@H]1CN(C)C(=O)c1ccc2ccn(C)c2c1 | ? | -1.0 | 0.2 | -1.4 | -6.0 | -14.6 | -16.9
COc1ccc(S(=O)(=O)N(C)C[C@H]2Oc3ccc(NC(=O)Cc4cn(C)c5ccccc45)cc3C(=O)N([C@@H](C)CO)C[C@H]2C)cc1 | 98.8* | -6.4 | 1.4 | 108.2* | 28.6 | 9.3 | 61.4*
COCC#Cc1ccc2c(c1)O[C@@H](CN(C)Cc1ccc3c(c1)OCO3)[C@H](C)CN([C@@H](C)CO)S2(=O)=O | / | -1.6 | 0.5 | / | / | / | /
COc1ccc(NC(=O)Nc2ccc3c(c2)C(=O)N([C@H](C)CO)C[C@@H](C)[C@@H](CN(C)S(=O)(=O)c2ccc(OC)cc2)O3)cc1 | 16.0 | -1.0 | 2.6 | / | / | / | /
O=C(CSc1nnnn1-c1ccccc1F)N1c2ccccc2Sc2ccc(Cl)cc21 | / | 0.3 | / | / | / | / | /
C[C@H](CO)N1C[C@H](C)[C@@H](CN(C)Cc2ccc3c(c2)OCO3)Oc2ccc(N(C)C)cc2CC1=O | 132.6* | -2.4 | 1.3 | 104.5* | 90.0 | 25.1 | 31.3*
